Measured values reported in ChEMBL document CHEMBL4765346, “Inhibitor design to target a unique feature in the folate pocket of Staphylococcus aureus dihydrofolate reductase” (Eur J Med Chem, 2020).
Values after ≈ are worked out from the molar mass of the structure shown. Active and inactive are the calls of the source. The calls are words filed in the database; no cut-off is given here.

Columns and labels:
Staphylococcus aureus [1] = assay: (§1) Inhibition of recombinant Staphylococcus aureus DHFR expressed in Escherichia coli BL21 (DE3) using dihydrofolate as substrate and NADPH as cofactor incubated for 2.8 mins
Outline: (§2)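 Recombinant S. aureus DHFR expressed in E. coli BL21 (DE3). Reaction reconstituted with NADPH and varied inhibitor concentrations (racemates, diluted from 10 mM DMSO stock), started by adding dihydrofolate. Run at 30 °C, rate followed 2.8 min over linear range. 50% activity point from 4-parameter fit of rate vs concentration. IC50 converted to Ki by Cheng-Prusoff using previously measured KM. n ≥ 3 independent assays, duplicate technical replicates.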

Staphylococcus aureus [2] = assay: Antibacterial activity against Staphylococcus aureus ATCC 29213 assessed as inhibition of bacterial growth incubated for 18 hrs by spectrophotometric method; assay type: functional
Outline: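 Racemic compounds tested against standardized S. aureus strain 29213 cultures following CLSI procedure; MIC recorded; n = 2 independent assays, each with duplicate technical replicates.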

[3] = as §1; outline: as §2

Row | SMILES | inhibition (Staphylococcus aureus [1]) | MIC (Staphylococcus aureus [2]) [µg/mL] | Ki [3] [nM]
1 | CCC(CC)C1c2ccccc2C=NN1C(=O)/C=C/c1cc(Cc2cnc(N)nc2N)cc(OC)c1OC (configuration not stated) | inactive |  | 
2 | COc1cc(Cc2cnc(N)nc2N)cc(/C=C/C(=O)N2N=Cc3ccccc3C2CC(C)C)c1OC (configuration not stated) | Active |  | 
3 | COc1cc(Cc2cnc(N)nc2N)cc(/C=C/C(=O)N2N=Cc3ccccc3C2c2ccc(C)cc2)c1OC (configuration not stated) | inactive | 0.046 (≈ 0.086 µM) | 
4 | COc1ccc(CC2c3ccccc3C=NN2C(=O)/C=C/c2cc(Cc3cnc(N)nc3N)cc(OC)c2OC)cc1 (configuration not stated) |  |  | 1.2
5 | CCCC1c2cc(C)c(C)cc2C=NN1C(=O)/C=C/c1cc(Cc2cnc(N)nc2N)cc(OC)c1OC (racemic) |  | 0.5 (≈ 0.972 µM) | 1.2
6 | COc1cc2c(cc1OC)C(C1CC1)N(C(=O)/C=C/c1cc(Cc3cnc(N)nc3N)cc(OC)c1OC)N=C2 (racemic) |  | 1 (≈ 1.84 µM) | 0.7
7 | COc1cc(Cc2cnc(N)nc2N)cc(/C=C/C(=O)N2N=Cc3ccccc3C2C=C(C)C)c1OC (configuration not stated) | Active |  | 
8 | COc1cc(Cc2cnc(N)nc2N)cc(/C=C/C(=O)N2N=Cc3ccccc3C2Cc2ccc(C)cc2)c1OC (configuration not stated) |  | 0.25 (≈ 0.456 µM) | 2.3
9 | COc1cc(Cc2cnc(N)nc2N)cc(/C=C/C(=O)N2N=Cc3ccccc3C2CCC(F)(F)F)c1OC (configuration not stated) | Active |  | 
10 | COc1cc(Cc2cnc(N)nc2N)cc(/C=C/C(=O)N2N=Cc3ccccc3C2c2cc(C)cc(C)c2)c1OC (configuration not stated) | inactive |  | 
11 | COc1cc(Cc2cnc(N)nc2N)cc(/C=C/C(=O)N2N=Cc3ccccc3C2c2ccccc2)c1OC (configuration not stated) | Active |  | 
12 | COc1cc(Cc2cnc(N)nc2N)cc(/C=C/C(=O)N2N=Cc3ccccc3C2C(C)C)c1OC (configuration not stated) | Active | 0.188 (≈ 0.385 µM) | 
13 | COc1cc(Cc2cnc(N)nc2N)cc(/C=C/C(=O)N2N=Cc3ccccc3C2C2CCCCC2)c1OC (configuration not stated) | Active |  | 
14 | CCCC1c2cc(OC)c(OC)cc2C=NN1C(=O)/C=C/c1cc(Cc2cnc(N)nc2N)cc(OC)c1OC (racemic) |  | 1 (≈ 1.83 µM) | 1.1
15 | CCCC1c2ccccc2C=NN1C(=O)/C=C/c1cc(Cc2cnc(N)nc2N)cc(OC)c1OC (configuration not stated) |  | 0.0625 (≈ 0.128 µM) | 1.2
